{"source": "ChEMBL document CHEMBL1158524", "about": "“Synthesis and SAR of novel imidazoles as potent and selective cannabinoid CB2 receptor antagonists with high binding efficiencies” (Bioorg Med Chem Lett, 2010)"}
{"molecular_target": "Cannabinoid receptor 1 (Homo sapiens, UniProt P21554)", "sequence (P21554 whole entry)": "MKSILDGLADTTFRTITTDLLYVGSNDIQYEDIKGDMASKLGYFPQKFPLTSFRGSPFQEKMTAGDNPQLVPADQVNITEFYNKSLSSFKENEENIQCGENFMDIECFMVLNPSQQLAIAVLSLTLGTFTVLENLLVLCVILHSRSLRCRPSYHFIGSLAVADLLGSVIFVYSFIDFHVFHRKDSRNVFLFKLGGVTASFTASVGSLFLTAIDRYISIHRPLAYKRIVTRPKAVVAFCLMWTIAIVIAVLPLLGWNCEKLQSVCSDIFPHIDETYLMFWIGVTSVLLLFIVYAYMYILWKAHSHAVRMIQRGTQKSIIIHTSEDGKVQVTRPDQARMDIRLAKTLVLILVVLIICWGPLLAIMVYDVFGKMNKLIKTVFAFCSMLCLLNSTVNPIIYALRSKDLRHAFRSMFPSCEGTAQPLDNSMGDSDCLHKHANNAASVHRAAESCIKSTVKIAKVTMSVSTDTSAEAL", "experiment": "Displacement of [3H]CP-55940 from human CB1 receptor expressed in CHO cells", "type": "cell-based", "conditions": "not given", "summary_of_the_method": "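CHO cells stably transfected with human CB1 receptor. Values are the mean of at least three independent experiments.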", "units": {"Ki": "nM"}}
{"smiles": "CCc1nc(C(=O)NC23CC4CC(CC(C4)C2)C3)c(C)n1-c1ccccc1", "Ki": 4150}
{"smiles": "CSc1c(C(=O)NC23CC4CC(CC(C4)C2)C3)nc(C)n1-c1ccccc1", "Ki": "> 10000"}
{"smiles": "C[C@H](NS(C)(=O)=O)c1ccc(S(=O)(=O)c2ccc(Cl)cc2S(=O)(=O)c2ccccc2F)cc1", "Ki": 3540}
{"smiles": "Cc1nc(C(=O)NC2C3CC4CC(C3)CC2C4)c(C)n1-c1ccccc1", "note": "(stereo not drawn)", "Ki": 3010}
{"smiles": "Cc1nc(C(=O)NC23CC4CC(CC(C4)C2)C3)c(C)n1-c1ccccc1", "Ki": 4890}
{"smiles": "Cc1nc(C(=O)NCc2ccccc2C(F)(F)F)c(C)n1-c1ccccc1", "Ki": 1420}
{"smiles": "Cc1nc(C(=O)NC2C3CC4CC(C3)C2C4)c(C)n1-c1ccccc1", "note": "(stereo not drawn)", "Ki": 5440}
{"smiles": "CCc1c(C(=O)NC23CC4CC(CC(C4)C2)C3)nc(C)n1-c1ccccc1", "Ki": "> 10000"}
{"smiles": "O=C(NC12CC3CC(CC(C3)C1)C2)c1nc(Cl)n(-c2ccccc2)c1Cl", "Ki": "> 1000"}
{"smiles": "Cc1nc(C(=O)NC23CC4CC(CC(C4)C2)C3)c(Br)n1-c1ccccc1", "Ki": "> 10000"}
{"smiles": "CCCCc1c(C(=O)NC23CC4CC(CC(C4)C2)C3)nc(C)n1-c1ccccc1", "Ki": 2000}
{"smiles": "Cc1nc(C(=O)NC23CC4CC(CC(C4)C2)C3)c(Cl)n1-c1ccccc1", "Ki": "> 10000"}
{"smiles": "Cc1c(C(=O)NC[C@H]2C[C@@H]3C[C@H](C2)C3(C)C)ncn1-c1ccccc1", "Ki": "> 10000"}
{"smiles": "CCCCCOc1c(OC)ccc2cc(C(=O)NCc3ccc4c(c3)OCO4)c(=O)[nH]c12", "Ki": 3920}
{"smiles": "CCc1nc(C(=O)NC23CC4CC(CC(C4)C2)C3)cn1-c1ccccc1", "Ki": "> 1000"}
{"smiles": "Cc1nc(C(=O)NC23CC4CC(CC(C4)C2)C3)c(C)n1C1CCCCC1", "Ki": "> 10000"}
{"smiles": "Cc1nc(C(=O)NC[C@H]2C[C@@H]3C[C@H](C2)C3(C)C)c(C)n1-c1ccccc1", "Ki": 3990}
{"species": "Homo sapiens", "experiment": "Selectivity ratio of Ki for human CB1 to Ki for human CB2", "conditions": "not given"}
{"smiles": "CCc1nc(C(=O)NC23CC4CC(CC(C4)C2)C3)c(C)n1-c1ccccc1", "Ratio": 2600}
{"smiles": "CSc1c(C(=O)NC23CC4CC(CC(C4)C2)C3)nc(C)n1-c1ccccc1", "Ratio": "> 1000"}
{"smiles": "C[C@H](NS(C)(=O)=O)c1ccc(S(=O)(=O)c2ccc(Cl)cc2S(=O)(=O)c2ccccc2F)cc1", "Ratio": 4420}
{"smiles": "Cc1nc(C(=O)NC2C3CC4CC(C3)CC2C4)c(C)n1-c1ccccc1", "note": "(stereo not drawn)", "Ratio": 218}
{"smiles": "Cc1nc(C(=O)NC23CC4CC(CC(C4)C2)C3)c(C)n1-c1ccccc1", "Ratio": 1810}
{"smiles": "Cc1nc(C(=O)NCc2ccccc2C(F)(F)F)c(C)n1-c1ccccc1", "Ratio": 406}
{"smiles": "Cc1nc(C(=O)NC2C3CC4CC(C3)C2C4)c(C)n1-c1ccccc1", "note": "(stereo not drawn)", "Ratio": 561}
{"smiles": "CCc1c(C(=O)NC23CC4CC(CC(C4)C2)C3)nc(C)n1-c1ccccc1", "Ratio": "> 9710"}
{"smiles": "O=C(NC12CC3CC(CC(C3)C1)C2)c1nc(Cl)n(-c2ccccc2)c1Cl", "Ratio": "> 20"}
{"smiles": "Cc1nc(C(=O)NC23CC4CC(CC(C4)C2)C3)c(Br)n1-c1ccccc1", "Ratio": "> 1190"}
{"smiles": "CCCCc1c(C(=O)NC23CC4CC(CC(C4)C2)C3)nc(C)n1-c1ccccc1", "Ratio": "> 102"}
{"smiles": "Cc1nc(C(=O)NC23CC4CC(CC(C4)C2)C3)c(Cl)n1-c1ccccc1", "Ratio": "> 420"}
{"smiles": "Cc1c(C(=O)NC[C@H]2C[C@@H]3C[C@H](C2)C3(C)C)ncn1-c1ccccc1", "Ratio": "> 57"}
{"smiles": "CCc1nc(C(=O)NC23CC4CC(CC(C4)C2)C3)cn1-c1ccccc1", "Ratio": "> 79"}
{"smiles": "Cc1nc(C(=O)NC23CC4CC(CC(C4)C2)C3)c(C)n1C1CCCCC1", "Ratio": "> 500"}
{"smiles": "Cc1nc(C(=O)NC[C@H]2C[C@@H]3C[C@H](C2)C3(C)C)c(C)n1-c1ccccc1", "Ratio": 200}
{"molecular_target": "T1, Cannabinoid receptor 2 (Homo sapiens, UniProt P34972)", "T1 sequence (P34972 whole entry)": "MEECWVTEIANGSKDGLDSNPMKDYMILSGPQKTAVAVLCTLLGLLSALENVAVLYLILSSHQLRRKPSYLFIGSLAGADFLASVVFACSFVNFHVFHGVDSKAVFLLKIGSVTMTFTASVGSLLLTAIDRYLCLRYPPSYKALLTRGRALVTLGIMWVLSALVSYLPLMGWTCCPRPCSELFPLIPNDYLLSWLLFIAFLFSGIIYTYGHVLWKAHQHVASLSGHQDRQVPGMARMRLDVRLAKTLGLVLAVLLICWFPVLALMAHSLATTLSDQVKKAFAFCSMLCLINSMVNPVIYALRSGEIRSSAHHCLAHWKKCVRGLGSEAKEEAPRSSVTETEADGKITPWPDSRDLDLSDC", "experiment": "Displacement of [3H]CP-55940 from human CB2 receptor expressed in CHO cells", "type": "cell-based", "conditions": "not given", "summary_of_the_method": "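CHO cells stably transfected with human CB2 receptor. Values are the mean of at least three independent experiments.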", "units": {"Ki": "nM"}}
{"smiles": "CCc1nc(C(=O)NC23CC4CC(CC(C4)C2)C3)c(C)n1-c1ccccc1", "Ki": 1.6}
{"smiles": "CSc1c(C(=O)NC23CC4CC(CC(C4)C2)C3)nc(C)n1-c1ccccc1", "Ki": 10}
{"smiles": "C[C@H](NS(C)(=O)=O)c1ccc(S(=O)(=O)c2ccc(Cl)cc2S(=O)(=O)c2ccccc2F)cc1", "Ki": 0.8}
{"smiles": "Cc1nc(C(=O)NC2C3CC4CC(C3)CC2C4)c(C)n1-c1ccccc1", "note": "(stereo not drawn)", "Ki": 13.8}
{"smiles": "Cc1nc(C(=O)NC23CC4CC(CC(C4)C2)C3)c(C)n1-c1ccccc1", "Ki": 2.7}
{"smiles": "Cc1nc(C(=O)NCc2ccccc2C(F)(F)F)c(C)n1-c1ccccc1", "Ki": 3.5}
{"smiles": "Cc1nc(C(=O)NC2C3CC4CC(C3)C2C4)c(C)n1-c1ccccc1", "note": "(stereo not drawn)", "Ki": 9.7}
{"smiles": "CCc1c(C(=O)NC23CC4CC(CC(C4)C2)C3)nc(C)n1-c1ccccc1", "Ki": 1.03}
{"smiles": "O=C(NC12CC3CC(CC(C3)C1)C2)c1nc(Cl)n(-c2ccccc2)c1Cl", "Ki": 50}
{"smiles": "Cc1nc(C(=O)NC23CC4CC(CC(C4)C2)C3)c(Br)n1-c1ccccc1", "Ki": 8.4}
{"smiles": "CCCCc1c(C(=O)NC23CC4CC(CC(C4)C2)C3)nc(C)n1-c1ccccc1", "Ki": 9.8}
{"smiles": "Cc1nc(C(=O)NC23CC4CC(CC(C4)C2)C3)c(Cl)n1-c1ccccc1", "Ki": 23.8}
{"smiles": "Cc1c(C(=O)NC[C@H]2C[C@@H]3C[C@H](C2)C3(C)C)ncn1-c1ccccc1", "Ki": 175}
{"smiles": "CCc1nc(C(=O)NC23CC4CC(CC(C4)C2)C3)cn1-c1ccccc1", "Ki": 12.7}
{"smiles": "Cc1nc(C(=O)NC23CC4CC(CC(C4)C2)C3)c(C)n1C1CCCCC1", "Ki": 20}
{"smiles": "Cc1nc(C(=O)NC[C@H]2C[C@@H]3C[C@H](C2)C3(C)C)c(C)n1-c1ccccc1", "Ki": 20}
{"molecular_target": "T1, Cannabinoid receptor 2", "experiment": "Inverse agonist activity at human CB2 receptor assessed as stimulation of cAMP accumulation after 20 mins", "conditions": "not given", "units": {"EC50": "nM"}}
{"smiles": "CCc1nc(C(=O)NC23CC4CC(CC(C4)C2)C3)c(C)n1-c1ccccc1", "EC50": 1.58}
{"smiles": "CSc1c(C(=O)NC23CC4CC(CC(C4)C2)C3)nc(C)n1-c1ccccc1", "EC50": 6.31}
{"smiles": "C[C@H](NS(C)(=O)=O)c1ccc(S(=O)(=O)c2ccc(Cl)cc2S(=O)(=O)c2ccccc2F)cc1", "EC50": 7.94}
{"smiles": "Cc1nc(C(=O)NC2C3CC4CC(C3)CC2C4)c(C)n1-c1ccccc1", "note": "(stereo not drawn)", "EC50": 6.31}
{"smiles": "Cc1nc(C(=O)NC23CC4CC(CC(C4)C2)C3)c(C)n1-c1ccccc1", "EC50": 0.794}
{"smiles": "Cc1nc(C(=O)NCc2ccccc2C(F)(F)F)c(C)n1-c1ccccc1", "EC50": 0.2}
{"smiles": "Cc1nc(C(=O)NC2C3CC4CC(C3)C2C4)c(C)n1-c1ccccc1", "note": "(stereo not drawn)", "EC50": 7.94}
{"smiles": "CCc1c(C(=O)NC23CC4CC(CC(C4)C2)C3)nc(C)n1-c1ccccc1", "EC50": 20}
{"smiles": "O=C(NC12CC3CC(CC(C3)C1)C2)c1nc(Cl)n(-c2ccccc2)c1Cl", "EC50": 79.4}
{"smiles": "CCCCc1c(C(=O)NC23CC4CC(CC(C4)C2)C3)nc(C)n1-c1ccccc1", "EC50": 5.01}
{"smiles": "Cc1nc(C(=O)NC23CC4CC(CC(C4)C2)C3)c(Cl)n1-c1ccccc1", "EC50": 63.1}
{"smiles": "Cc1c(C(=O)NC[C@H]2C[C@@H]3C[C@H](C2)C3(C)C)ncn1-c1ccccc1", "EC50": 158}
{"smiles": "CCc1nc(C(=O)NC23CC4CC(CC(C4)C2)C3)cn1-c1ccccc1", "EC50": 12.6}
{"smiles": "Cc1nc(C(=O)NC23CC4CC(CC(C4)C2)C3)c(C)n1C1CCCCC1", "EC50": 126}
{"smiles": "Cc1nc(C(=O)NC[C@H]2C[C@@H]3C[C@H](C2)C3(C)C)c(C)n1-c1ccccc1", "EC50": 31.6}
{"molecular_target": "T1, Cannabinoid receptor 2", "experiment": "Inverse agonist activity at human CB2 receptor assessed as inhibition of forskolin-stimulated cAMP accumulation after 4 hrs", "type": "functional", "conditions": "not given", "summary_of_the_method": "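Functional human CB2 cAMP accumulation assay with the incubation extended to 4 h. Inverse agonism read out as pEC50. Values are the mean of at least three independent experiments.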", "units": {"EC50": "nM"}}
{"smiles": "C[C@H](NS(C)(=O)=O)c1ccc(S(=O)(=O)c2ccc(Cl)cc2S(=O)(=O)c2ccccc2F)cc1", "EC50": 5.01}
{"smiles": "Cc1nc(C(=O)NC23CC4CC(CC(C4)C2)C3)c(C)n1-c1ccccc1", "EC50": 0.794}
{"smiles": "CCc1c(C(=O)NC23CC4CC(CC(C4)C2)C3)nc(C)n1-c1ccccc1", "EC50": 0.251}
{"smiles": "CCc1nc(C(=O)NC23CC4CC(CC(C4)C2)C3)cn1-c1ccccc1", "EC50": 6.31}
{"molecular_target": "T1, Cannabinoid receptor 2", "experiment": "Antagonist activity at human CB2 receptor assessed as inhibition of forskolin-stimulated cAMP accumulation in presence of JWH133", "type": "functional", "conditions": "read-out: pA2 (converted)", "summary_of_the_method": "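Human CB2 cAMP accumulation assay measuring dose-dependent antagonism of the CB2-selective agonist JWH133, expressed as pA2 ± error. Incubation was 20 min, or 4 h for some compounds. Based on at least three independent experiments.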", "units": {"Kb": "nM"}}
{"smiles": "CCc1nc(C(=O)NC23CC4CC(CC(C4)C2)C3)c(C)n1-c1ccccc1", "Kb": 5.01}
{"smiles": "C[C@H](NS(C)(=O)=O)c1ccc(S(=O)(=O)c2ccc(Cl)cc2S(=O)(=O)c2ccccc2F)cc1", "Kb": 1}
{"smiles": "Cc1nc(C(=O)NC23CC4CC(CC(C4)C2)C3)c(C)n1-c1ccccc1", "Kb": 1.58}
{"smiles": "CCc1c(C(=O)NC23CC4CC(CC(C4)C2)C3)nc(C)n1-c1ccccc1", "Kb": 1}
{"smiles": "O=C(NC12CC3CC(CC(C3)C1)C2)c1nc(Cl)n(-c2ccccc2)c1Cl", "Kb": 7.94}
